Measurements published in ChEMBL document CHEMBL3860029, “Maximiscin Induces DNA Damage, Activates DNA Damage Response Pathways, and Has Selective Cytotoxic Activity against a Subtype of Triple-Negative Breast Cancer” (J Nat Prod, 2016).
The source made the active and inactive calls. No cut-off for these calls is given here.

Experiments:
[1] = molecular target: Cellular tumor antigen p53 (Homo sapiens) (UniProt P04637); test: Induction of p53 phosphorylation at serine15 in whole cell human MDA-MB-468 cell lysates at 1 uM by antibody microarray assay; format: cell-based; settings: TDE = time-dependent effect
Sequence of Cellular tumor antigen p53 (Homo sapiens) (P04637 whole entry, looked up): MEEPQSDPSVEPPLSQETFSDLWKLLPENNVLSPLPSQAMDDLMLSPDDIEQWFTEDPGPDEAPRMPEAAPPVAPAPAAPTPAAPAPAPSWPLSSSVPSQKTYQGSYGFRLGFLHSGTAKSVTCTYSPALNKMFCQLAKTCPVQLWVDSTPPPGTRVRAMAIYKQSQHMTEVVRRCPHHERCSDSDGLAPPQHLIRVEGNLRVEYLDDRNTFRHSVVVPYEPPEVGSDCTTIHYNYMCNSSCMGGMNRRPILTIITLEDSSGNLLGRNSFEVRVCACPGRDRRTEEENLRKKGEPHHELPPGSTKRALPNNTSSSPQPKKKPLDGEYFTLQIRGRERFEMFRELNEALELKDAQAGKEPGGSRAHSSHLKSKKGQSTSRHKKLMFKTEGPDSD
Outline: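 MDA-MB-468 whole-cell lysates, prepared as for immunoblotting after early post-treatment time points, applied to a PathScan intracellular signaling antibody array with fluorescent readout. Near-infrared signals imaged and quantified.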

MDA-MB-468 [2] = test: Antitumor activity against human MDA-MB-468 cells xenografted in athymic nude mouse assessed as tumor growth inhibition at 5 mg/kg, ip administered daily for 21 days measured on day 21 post dose relative to control; format: functional, organism-based
Outline: (§1)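 Female athymic nude mice implanted s.c. bilaterally in each flank with 2 × 10^6 MDA-MB-468 cells in DPBS plus Matrigel. Dosing began at tumor volume of at least 150 mm3, with 7 or 8 tumors/group. Dose was 5 mg/kg i.p. daily for 21 days in 2.5% DMSO/2.5% Kolliphor EL in DPBS; controls untreated. Mice weighed and examined daily; calipers twice weekly; volume = length × width × height.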

[3] = Cell cycle arrest in human MDA-MB-468 cells assessed as accumulation at G0/G1 phase at 1 to 10 uM after 18 hrs by propidium iodide staining based FACS analysis; format: functional
Outline: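 MDA-MB-468 cells (RPMI-1640, 10% FBS, gentamicin) exposed to vehicle (DMSO) or compound for 18 h. Cells harvested and stained with Krishan's reagent (PI). DNA content read on a Muse Cell Analyzer to give phase distribution. n = 3; two-way ANOVA with Dunnett's post-hoc test.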

BT-549 = test: Selectivity ratio of LC50 for human BT549 cells to LC50 for human MDA-MB-468 cells; format: functional
Outline: (§2)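 Both LC50s come from 48 h sulforhodamine B assays, with T0 density measured at treatment. LC50 is 50% cell death vs T0, interpolated by nonlinear regression. At least 3 independent experiments, concentrations in triplicate. MDA-MB-468, HCC70 and BT-549 were grown in RPMI-1640. MDA-MB-231 and MDA-MB-453 were grown in IMEM.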

MDA-MB-468 [4] = test: Induction of DNA double stranded break in human MDA-MB-468 cells assessed as increase in gamma-H2A.X foci at 1 to 10 uM after 18 hrs by nucblue staining based immunofluorescent microscopic analysis; format: functional, cell-based
Outline: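 MDA-MB-468 cells on glass coverslips, adhered overnight, then exposed 18 h. Paraformaldehyde fixation, blocking in 10% bovine calf serum/DPBS 20 min at room temperature, then anti-γ-H2A.X in 1% BSA/0.3% Triton X-100. Detection with Alexa Fluor 594 secondary and NucBlue nuclear counterstain at 60× objective. Two independent experiments, each concentration in duplicate.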

[5] = Cytotoxicity against human MDA-MB-468 cells after 48 hrs by SRB assay; format: functional; settings: MDA-MB-468, 48 h, read-out: LC50 (the source's name)
Outline: (§3)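 Cells grown in RPMI-1640 with 50 µg/mL gentamicin and 10% FBS at 37°C, 5% CO2, and passaged under 3 months after revival. Sulforhodamine B assay after 48 h of compound exposure, with cell density measured at time of treatment (T0). LC50 (50% cell death vs T0) interpolated by nonlinear regression. At least 3 independent experiments, each concentration in triplicate.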

[6] = molecular target: Cellular tumor antigen p53 (Homo sapiens) (UniProt P04637); test: Induction of p53 phosphorylation at serine15 in human MDA-MB-468 cells after 2 hrs at 1 uM by immunoblot analysis; format: cell-based
Outline: (§4)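 Whole-cell lysates of MDA-MB-468 cells taken after vehicle or compound treatment for the stated times. Lysis buffer held protease inhibitors, PMSF and Na3VO4. Equal protein run on SDS-PAGE, blotted to PVDF and probed for phospho-S345-Chk1, phospho-T68-Chk2 and phospho-S15-p53 alongside total proteins and β-actin. Read by near-infrared fluorescent secondaries.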

[7] = molecular target: Serine/threonine-protein kinase Chk2 (Homo sapiens) (UniProt O96017); test: Induction of CHK2 phosphorylation at T68-residue in human MDA-MB-468 cells at 1 uM after 2 hrs by immunoblot analysis; format: cell-based; outline: as §4
Sequence of Serine/threonine-protein kinase Chk2 (Homo sapiens) (O96017 whole entry): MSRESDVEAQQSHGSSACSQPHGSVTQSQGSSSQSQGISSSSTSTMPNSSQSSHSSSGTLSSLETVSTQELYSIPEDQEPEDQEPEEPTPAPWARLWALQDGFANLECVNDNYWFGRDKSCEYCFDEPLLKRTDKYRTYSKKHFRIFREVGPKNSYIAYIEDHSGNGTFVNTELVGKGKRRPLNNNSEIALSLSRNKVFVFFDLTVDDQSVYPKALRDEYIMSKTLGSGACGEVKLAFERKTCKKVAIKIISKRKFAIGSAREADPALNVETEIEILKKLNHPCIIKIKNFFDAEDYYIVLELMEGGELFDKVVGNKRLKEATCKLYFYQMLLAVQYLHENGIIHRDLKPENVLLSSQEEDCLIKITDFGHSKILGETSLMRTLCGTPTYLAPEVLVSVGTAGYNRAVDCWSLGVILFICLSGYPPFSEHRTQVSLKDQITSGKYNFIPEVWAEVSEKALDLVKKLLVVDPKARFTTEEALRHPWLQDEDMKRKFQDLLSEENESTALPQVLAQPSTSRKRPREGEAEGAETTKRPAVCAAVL

[8] = Selectivity ratio of LC50 for human MDA-MB-453 cells to LC50 for human MDA-MB-468 cells; format: functional; outline: as §2
Mus musculus = test: Toxicity in athymic nude mouse xenografted with human MDA-MB-468 cells assessed as weight loss at 5 mg/kg, ip administered daily for 21 days […] relative to control; format: organism-based; settings: in vivo, 504 h; outline: as §1
[9] = Selectivity ratio of LC50 for human MDA-MB-231 cells to LC50 for human MDA-MB-468 cells; format: functional; outline: as §2
[10] = Cytotoxicity against human BT549 cells after 48 hrs by SRB assay; format: functional; settings: BT-549, 48 h, read-out: LC50 (the source's name); outline: as §3
HCC70 = test: Selectivity ratio of LC50 for human HCC70 cells to LC50 for human MDA-MB-468 cells; format: functional; outline: as §2
[11] = Cytotoxicity against human MDA-MB-453 cells after 48 hrs by SRB assay; format: functional; settings: MDA-MB-453, 48 h, read-out: LC50 (the source's name)
Outline: as §3, with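 “in IMEM” for “in RPMI-1640”, “with 25” for “with 50”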

[12] = molecular target: T1, Serine/threonine-protein kinase Chk1 (Homo sapiens) (UniProt O14757); test: Induction of CHK1 phosphorylation at S345-residue in human MDA-MB-468 cells at 1 uM after 4 hrs by immunoblot analysis; format: cell-based; outline: as §4
T1 sequence (whole entry): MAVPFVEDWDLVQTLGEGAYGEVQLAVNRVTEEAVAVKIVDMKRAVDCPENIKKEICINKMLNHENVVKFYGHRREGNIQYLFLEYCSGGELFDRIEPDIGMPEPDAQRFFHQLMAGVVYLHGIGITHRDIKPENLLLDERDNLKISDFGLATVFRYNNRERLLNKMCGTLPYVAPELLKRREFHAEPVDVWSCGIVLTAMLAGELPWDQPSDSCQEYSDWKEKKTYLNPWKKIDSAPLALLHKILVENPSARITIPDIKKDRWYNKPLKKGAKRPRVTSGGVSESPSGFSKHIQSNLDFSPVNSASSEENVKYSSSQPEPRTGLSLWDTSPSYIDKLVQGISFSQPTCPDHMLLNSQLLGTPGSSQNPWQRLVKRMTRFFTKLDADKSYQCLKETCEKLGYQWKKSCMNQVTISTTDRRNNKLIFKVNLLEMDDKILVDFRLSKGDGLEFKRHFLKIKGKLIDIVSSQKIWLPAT

[13] = Cytotoxicity against human HCC70 cells after 48 hrs by SRB assay; format: functional; settings: HCC70, 48 h, read-out: LC50 (the source's name); outline: as §3
[14] = Cytotoxicity against human MDA-MB-231 cells after 48 hrs by SRB assay; format: functional; settings: MDA-MB-231, 48 h, read-out: LC50 (the source's name)
Outline: as §3, with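 “in IMEM” for “in RPMI-1640”, “with 25” for “with 50”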

SMILES	Activity [1]	TGI (MDA-MB-468 [2])	Activity [3]	RatioLC50 (BT-549)	Activity (MDA-MB-468 [4])	CC50 [5] [nM]	Activity [6]	Activity [7]	RatioLC50 [8]	Activity (Mus musculus) [%]	RatioLC50 [9]	CC50 [10] [nM]	RatioLC50 (HCC70)	CC50 [11] [nM]	Activity [12]	CC50 [13] [nM]	CC50 [14] [nM]
C=C[C@@H]1C[C@H](C)C[C@H](C)[C@H]1c1c(O)ccn(O[C@@H]2C(C(=O)OC)=C[C@@H](O)[C@@H](O)[C@H]2O)c1=O	Tde	Active	Active	25 - 100	Dose-dependent effect	600	Active	Active	25 - 100	12	25 - 100	15000	25 - 100	15000	Active	39000	60000
CC(=O)O[C@H]1C(=O)[C@@]2(C)[C@H]([C@H](OC(=O)c3ccccc3)[C@]3(O)C[C@H](OC(=O)[C@H](O)[C@@H](NC(=O)c4ccccc4)c4ccccc4)C(C)=C1C3(C)C)[C@]1(OC(C)=O)CO[C@@H]1C[C@@H]2O [PACLITAXEL]	–	–	–	–	–	9.8	–	–	–	–	–	18	–	8.2	–	> 31.2	> 62.5
